Calls of active or inactive are those of the source. No cut-off for these calls is given here.
Assays:
[1] = target: T1, Tyrosine-protein phosphatase non-receptor type 1 (Homo sapiens, UniProt P18031); test: Concentration required to inhibit PTPase activity, recombinant Protein Tyrosine Phosphatase 1b as the enzyme at a concentration 2.5 uM.
T1 sequence (P18031 whole entry): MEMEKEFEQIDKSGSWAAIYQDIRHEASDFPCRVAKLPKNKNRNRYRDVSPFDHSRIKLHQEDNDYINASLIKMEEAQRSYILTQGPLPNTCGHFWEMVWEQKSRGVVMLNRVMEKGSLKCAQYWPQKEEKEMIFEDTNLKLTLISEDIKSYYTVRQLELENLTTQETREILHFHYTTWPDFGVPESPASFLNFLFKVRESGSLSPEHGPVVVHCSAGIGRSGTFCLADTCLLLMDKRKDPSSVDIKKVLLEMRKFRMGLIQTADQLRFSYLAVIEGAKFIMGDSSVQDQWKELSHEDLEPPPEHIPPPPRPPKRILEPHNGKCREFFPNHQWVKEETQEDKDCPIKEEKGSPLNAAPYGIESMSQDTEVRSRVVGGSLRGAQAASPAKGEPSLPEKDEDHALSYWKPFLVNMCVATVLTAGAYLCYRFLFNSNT
Procedure, shortened: (§1)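 Rat recombinant PTP1B in 33 mM TRIS-HCl, 2 mM EDTA, 50 mM β-mercaptoethanol, pH 7.4 (about 1000-2000 nmol/min/mg). Preincubated 10 min at 37 °C with or without compound in HEPES buffer pH 7.4. Released phosphate read by malachite green-ammonium molybdate at 650 nm against a phosphate standard. Quadruplicates. IC50 by four-parameter logistic fit.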

[2] = target: T2, Tyrosine-protein phosphatase non-receptor type 1 (Rattus norvegicus) (UniProt P20417); test: Inhibition of PTPase (PTP1B) activity in rat hepatic membrane at 50 uM concentration, using pNPP as the substrate; type: cell membranes; conditions: Liver
T2 sequence (whole entry): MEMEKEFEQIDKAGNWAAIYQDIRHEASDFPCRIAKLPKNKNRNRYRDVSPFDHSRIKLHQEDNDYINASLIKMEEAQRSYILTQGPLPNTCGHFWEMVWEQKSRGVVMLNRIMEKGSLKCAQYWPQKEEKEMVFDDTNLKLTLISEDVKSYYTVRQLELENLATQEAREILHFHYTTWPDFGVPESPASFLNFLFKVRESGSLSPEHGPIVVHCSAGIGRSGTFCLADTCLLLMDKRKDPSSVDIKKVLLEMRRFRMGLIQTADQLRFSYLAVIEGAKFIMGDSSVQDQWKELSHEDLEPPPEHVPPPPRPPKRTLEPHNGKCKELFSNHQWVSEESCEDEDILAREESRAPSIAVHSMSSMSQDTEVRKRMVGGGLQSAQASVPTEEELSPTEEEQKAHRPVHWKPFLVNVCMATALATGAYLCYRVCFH
Procedure, shortened: (§2)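 Liver membranes from male Sprague-Dawley rats (100-150 g), about 30 µg protein per well. Preincubated 10 min at 37 °C with compound in 1.25% DMSO in 50 mM HEPES pH 7.4. Then 6.33 mM pNPP for 30 min at 37 °C, stopped with NaOH. p-Nitrophenol read at 410 nm. Run in triplicate. Reported as percent of untreated control.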

[3] = target: T2, Tyrosine-protein phosphatase non-receptor type 1 (Rattus norvegicus); test: Inhibition of PTPase activity in rat hepatic membrane at a concentration of 250 uM using pNPP as the substrate; type: cell membranes; conditions: Liver; procedure, shortened: as §2
Mus musculus [4] = test: Evaluated in vivo for their ability to decrease plasma glucose levels in diabetic C57BL/KsJ db/db mouse at a dose 100 mg/kg/day.([…]); type: functional
Procedure, shortened: (§3)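 Diabetic db/db or ob/ob mice dosed orally once daily for 4 days. Plasma glucose and insulin reported as percent change from a vehicle-treated group. 4-6 mice per group. Significance set at p < 0.05 or p < 0.01 versus vehicle; NS means generally less than -15% change.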

Mus musculus [5] = test: Evaluated for their ability to decrease plasma insulin levels in mouse at a dose 50 mg/kg/day. **p indicates <0.01; type: functional; procedure, shortened: as §3
Mus musculus [6] = test: Evaluated in vivo for their ability to decrease plasma glucose levels in diabetic C57BL/KsJ db/db mouse at a dose 100 mg/kg/day. *p indicates <0.05; type: functional
Procedure, shortened: (§4)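 Mice dosed orally once daily for 4 days; plasma glucose and insulin measured and expressed as percent change versus a vehicle-treated group (mean ± SE, 4-6 mice/group). NS is generally less than -15% change. Significance is versus vehicle-treated mice.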

Mus musculus [7] = test: Evaluated in vivo for their ability to decrease plasma glucose levels in diabetic C57BL/KsJ ob/ob mouse at a dose 50 mg/kg/day.; type: functional, organism-based; procedure, shortened: as §3
Mus musculus [8] = test: Evaluated for their ability to decrease plasma insulin levels in mouse at a dose 100 mg/kg/day; **p indicates <0.01; type: functional; procedure, shortened: as §4
Mus musculus [9] = test: Evaluated in vivo for their ability to decrease plasma glucose levels in diabetic C57BL/KsJ db/db mouse at a dose 100 mg/kg/day; *p indicates <0.05; type: functional; procedure, shortened: as §4
Mus musculus [10] = test: Evaluated in vivo for their ability to decrease plasma glucose levels in diabetic C57BL/KsJ ob/ob mouse at a dose 100 mg/kg/day; **p indicates <0.01; type: functional; procedure, shortened: as §3
Mus musculus [11] = test: Evaluated for their ability to decrease plasma insulin levels in mouse at a dose 100 mg/kg/day, **p indicates <0.01; type: functional; procedure, shortened: as §3
[12] = target: T3, Tyrosine-protein phosphatase non-receptor type 1 (Rattus norvegicus, UniProt P20417); test: Inhibition of PTPase activity using recombinant r-PTP1B and IR-triphosphopeptide as substrate; ND is no data.; procedure, shortened: as §1
T3 sequence (P20417 whole entry): T2 sequence (whole entry)

Mus musculus [13] = test: (§5) Evaluated in vivo for their ability to decrease plasma glucose levels in diabetic C57BL/KsJ db/db mouse at a dose 100 mg/kg/day, *p indicates <0.05; type: functional; procedure, shortened: as §4
Mus musculus [14] = test: Evaluated in vivo for their ability to decrease plasma glucose levels in diabetic C57BL/KsJ ob/ob mouse at a dose 100 mg/kg/day, **p indicates <0.01; type: functional; procedure, shortened: as §3
[15] = target: T4, Tyrosine-protein phosphatase non-receptor type 1 (Mus musculus) (UniProt P35821); test: Ability to decrease plasma insulin levels in mouse at a dose 100 mg/kg/day; type: functional, organism-based; procedure, shortened: as §3
T4 sequence (whole entry): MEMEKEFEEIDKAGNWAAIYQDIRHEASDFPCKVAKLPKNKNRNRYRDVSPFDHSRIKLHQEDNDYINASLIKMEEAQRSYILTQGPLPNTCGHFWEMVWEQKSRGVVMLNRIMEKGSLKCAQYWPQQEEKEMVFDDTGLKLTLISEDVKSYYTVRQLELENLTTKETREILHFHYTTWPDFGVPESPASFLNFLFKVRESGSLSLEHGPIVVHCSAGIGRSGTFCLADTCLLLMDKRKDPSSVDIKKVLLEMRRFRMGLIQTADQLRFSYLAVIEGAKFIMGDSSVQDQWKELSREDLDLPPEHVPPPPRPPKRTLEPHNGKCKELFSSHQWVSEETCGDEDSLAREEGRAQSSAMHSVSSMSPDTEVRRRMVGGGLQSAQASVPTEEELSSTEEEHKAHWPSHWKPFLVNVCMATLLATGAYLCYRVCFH

Mus musculus [16] = test: Evaluated in vivo for their ability to decrease plasma glucose levels in diabetic C57BL/KsJ db/db mouse at a dose 100 mg/kg/day; NS is non significant, generally less than - 15% change; type: functional, organism-based; procedure, shortened: as §3
[17] = target: T4, Tyrosine-protein phosphatase non-receptor type 1 (Mus musculus); test: In vivo ability to decrease plasma glucose levels in diabetic C57BL/KsJ ob/ob mouse at a dose 100 mg/kg/day; type: functional, organism-based; procedure, shortened: as §3
Mus musculus [18] = test: as §5; type: functional; procedure, shortened: as §3; remark: listed apart in the source

SMILES: C/C(=C\Cn1oc(=O)[nH]c1=O)c1cccc(OCc2ccccn2)c1
- IC50 [1]: 9 µM
- inhibition [2]: 5%

SMILES: Cc1c(C)c2c(c(C)c1O)CCC(C)(COc1ccc(CC3SC(=O)NC3=O)cc1)O2 (stereo not given) [TROGLITAZONE]
- inhibition [3]: 29%
- Decrease (Mus musculus [4]): 34%

SMILES: Cc1oc(-c2ccc(C(F)(F)F)cc2)nc1COc1cccc(/C=C/C(C)n2oc(=O)[nH]c2=O)c1 (stereo not given)
- Decrease (Mus musculus [5]): 83%
- Decrease (Mus musculus [6]): 41%
- Decrease (Mus musculus [7]): inactive
- inhibition [2]: 49%

SMILES: C/C(=C\Cn1oc(=O)[nH]c1=O)c1cccc(OCc2nc(-c3ccccc3)oc2C)c1 (stereo in doubt; 49)
- Decrease (Mus musculus [8]): 76%
- Decrease (Mus musculus [9]): 28%
- Decrease (Mus musculus [10]): 39%

SMILES: C/C(=C\Cn1oc(=O)[nH]c1=O)c1cccc(OCc2nc(-c3ccc(OC(F)(F)F)cc3)oc2C)c1
- Decrease (Mus musculus [11]): 82%
- IC50 [12]: Not significant
- Decrease (Mus musculus [13]): 41%
- inhibition [2]: 57%
- Decrease (Mus musculus [14]): 39%

SMILES: C/C(=C\CC1OC(=O)NC1=O)c1cccc(OCCc2nc(-c3ccccc3)oc2C)c1 (stereo not given)
- Decrease [15]: Not significant
- Decrease (Mus musculus [16]): inactive
- IC50 [12]: Not significant
- inhibition [2]: 36%
- Decrease [17]: Not significant

SMILES: C/C(=C\Cn1oc(=O)[nH]c1=O)c1ccc(OCc2nc(-c3ccc(C(F)(F)F)cc3)oc2C)cc1
- Decrease (Mus musculus [18]): 16%
- Decrease [15]: Not significant
- inhibition [2]: 4.3%
- Decrease [17]: Not significant
